Experimental findings from ChEMBL document CHEMBL1141109, “Synthesis of an estrogen receptor beta-selective radioligand: 5-[18F]fluoro-(2R,3S)-2,3-bis(4-hydroxyphenyl)pentanenitrile and comparison of in vivo distribution with 16alpha-[18F]fluoro-17beta-estradiol” (J Med Chem, 2005) are described below.

For experiment [1], the species on record is Mus musculus. Nature of the experiment: Serum estradiol level in estrus estrogen receptor beta mouse; (n=3). It counts as functional, organism-based. The procedure, abridged:
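Serum was collected and sent to an outside laboratory for radioimmunoassay using reagents intended for human serum. […] Results are in pg/mL as mean ± SD, with three samples per mouse.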

The species named for experiment [2] is Mus musculus. Nature of the experiment: Serum estradiol level in nonestrus mouse BALB/c cell line; (n=3).

Structures are written as SMILES.

Regarding `C[C@]12CC[C@@H]3c4ccc(O)cc4CC[C@H]3[C@@H]1CC[C@@H]2O`, the results for the Level in the experiment listed under Mus musculus [1] and in the experiment filed under Mus musculus [2] were 43.8 pg/mL and 28.7 pg/mL, respectively.
